Assay results as given in ChEMBL document CHEMBL4513216, “Probing the Open Global Health Chemical Diversity Library for Multistage-Active Starting Points for Next-Generation Antimalarials” (ACS Infect Dis, 2020).

Test: Toxicity liver stage against HepG2, at 10uM
Format: cell-based
Parameters: test concentration 10 uM, cell line HepG2-A16-CD81EGFP
Conditions: human, HepG2-A16-CD81EGFP cells; read-out: INHIBITION
Method in brief: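 Uninfected HepG2-A16-CD81EGFP cells, 3 × 10^3 per well, 1536-well, plated on prespotted compound at 10 μM final, parasite-free screening media added to match infected plates; puromycin 10 μM positive, DMSO 0.5% negative; run in parallel with 48 h PbLuc assay at 37 °C, 5% CO2; viability by CellTiter-Glo luminescence, normalized to controls.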

| SMILES | cytotoxicity at 10 µM |
| --- | --- |
| COCCn1cnnc1Cn1ccnc1-c1ccoc1 | -2.66% |
| COc1ccc(NC(=O)CCNc2ncccn2)cn1 | -48.4% |
| CN(Cc1ccccc1)CC(C)(C)NC(=O)c1ccc(C(N)=O)cn1 | -0.616% |
| COc1cccc(N2CCN(Cc3ncc[nH]3)CC2=O)c1 | -5.73% |
| Cc1cccc(SC2CCN(C(=O)CCNS(C)(=O)=O)CC2)c1 | 1.2% |
| Cc1ccc(S(=O)(=O)n2ccc(C(=O)NCC(F)(F)F)c2)cc1 | -4.78% |
| COc1cc(C)c(C)cc1S(=O)(=O)N(C)CC(=O)Nc1ccon1 | 2.74% |
| Cc1c(C(=O)O)cnn1-c1ccc(-c2nc(C(C)(C)C)no2)cn1 | 7.19% |
| CCCc1nnc(NC(=O)N2CCCC2c2ccncc2)s1 (stereo not drawn) | 5.36% |
| CCOCCCNC(=O)C(C)n1cc(Br)cn1 (stereo not drawn) | -4.24% |
| COc1ccc(Cl)cc1CCNC(=O)NCc1cnn(C)c1C | 3.87% |
| Cc1cnc(N2CCCC3(CCCN3CC(=O)N(C)C)C2)nc1 (stereo not drawn) | -0.634% |
| O=C(c1ccoc1)N1CCC(NCc2ccccc2Cl)CC1 | 3.95% |
| CC(C)C(C)NC(=O)Nc1ccc(CS(=O)(=O)C(C)C)cc1 (stereo not drawn) | -1.28% |
| CN1C[C@H](O)[C@]2(CCN(C(=O)COc3ccccc3)C2)S1(=O)=O | 1.32% |
| Cc1oc(C(=O)O)cc1S(=O)(=O)Nc1c(F)cccc1-n1cccn1 | -3.45% |
| CCc1cnc(C)nc1NCCNc1nc(C)cc(=O)[nH]1 | -9.01% |
| CCc1nnc(CN2CCN(C(=O)c3ccccn3)CC2)o1 | 3.49% |
| COc1ccc(C2CNCCN2C(=O)c2cccc3ncccc23)cc1 (stereo not drawn) | -8.73% |
| Cc1ccc(CN(CCN(C)C)C(=O)Nc2cnn(C)c2)s1 | 4.16% |
| O=c1ccc2c(n1Cc1cccnc1)CCN(Cc1ccoc1)CC2 | -140% |

| SMILES | cytotoxicity at 10 µM |
| --- | --- |
| CC(=O)NCCC(=O)NCCCOc1c(C)cccc1C | -4.81% |
| CC(Cn1cccn1)NC(=O)N(C)Cc1ccc(Cl)s1 (stereo not drawn) | -11.9% |
| COc1ccc(CN2CCC[C@H]2c2nc(-c3cncnc3N)no2)cc1 | -57% |
| COCCNC(=O)NC1(c2ccccc2F)CC1 | -0.421% |
| Cc1ccc(C(=O)NCC(C)CN2CCCC2=O)c(=O)[nH]1 (stereo not drawn) | -8.57% |
| CCC(C#N)NC(=O)CCNC(=O)C(C)(C)C (stereo not drawn) | -1.55% |
| OCCN(Cc1cccnc1)c1ncc(Br)cn1 | 9.68% |
| CN1C(=O)CCC12CCN(Cc1ccco1)CC2 | 1.61% |
| CC(=O)Nc1nc(C2CCN(C(=O)c3ccncc3)CC2)cs1 | -9.44% |
| CCOCC(=O)N1CC[C@H]2O[C@@H](C)C[C@H]2C1 | -67.9% |
| C=C(C)C(=O)N1CCC(C(=O)c2cc(C)cnc2N)CC1 | -2.88% |
| CC(=O)N1CC[C@@H]2O[C@@H](COCc3csc(C)n3)CC[C@@H]21 | -71.7% |
| COc1cccc(C(C(=O)O)N2CCCN(c3ccnc(C)c3)CC2)c1 (stereo not drawn) | 4.98% |
| CNC(=O)C(C)(C)N1CCC[C@H]1C(=O)NCC(C)C | 1.55% |
| CC(C)OC(=O)CC(NC(=O)CCn1cccn1)c1ccccc1 (stereo not drawn) | -12.2% |
| COC(=O)C(C)(C)NC(=O)C1CC(=O)N(C2CC2)C1 (stereo not drawn) | -139% |
| COC(=O)Cn1c(=O)[nH]c2cn(-c3cccc(C)c3)c(=O)n21 | 5.42% |
| COc1ccc(C(=O)N2CCOc3ccncc32)cc1 | 12.8% |
| CC(C)N(Cc1ccc(C#N)cc1)Cc1nnsc1Cl | 12.6% |
| CC(C)(C)OC(=O)N1CCC(C(=O)NCc2ccccc2)C1 (stereo not drawn) | 17.7% |
| Cn1nc(C2CCCN(C(=O)Cc3ccsc3)C2)c2nccnc21 (stereo not drawn) | 4.68% |

| SMILES | cytotoxicity at 10 µM |
| --- | --- |
| CN(C)c1ncccc1NC(=O)COC1CCCC1 | 0.189% |
| CN(C)C(=O)c1cccnc1N1CCOC(c2ccc(Cl)cc2)C1 (stereo not drawn) | 9.39% |
| CCn1cc(NC(=O)NCC(c2cccc(F)c2)N(C)C)cn1 (stereo not drawn) | 0.633% |
| COc1ccc(Cl)cc1-c1cc(NC(=O)C2COCCO2)[nH]n1 (stereo not drawn) | -29.1% |
| O=C(O)[C@@H]1CN(C(=O)NCC2CCCCC2)C[C@H]1c1ccccn1 | 7.15% |
| NC(=O)C1CCN(CCCNC(=O)Nc2nncs2)CC1 | -0.165% |
| COc1ccc(CNC(=O)CCN2CCOC(C(F)(F)F)C2)cc1 (stereo not drawn) | 4.3% |
| CCOC1COC2(CCN(CC3CCOCC3)CC2)C1 (stereo not drawn) | -97.6% |
| CS(=O)(=O)N[C@@H]1CCO[C@]2(CCN(CC3CCOCC3)C2)C1 | -132% |
| O=C(CCS(=O)(=O)c1ccccc1)NC1CCOC2(CCOCC2)C1 (stereo not drawn) | 7.56% |
| Cc1c(Br)cccc1C(=O)NCc1cnn(C)c1 | 3.15% |
| Cc1cc(C2CCCN2C(=O)c2ccc(OCC(N)=O)cc2)no1 (stereo not drawn) | -43.9% |
| c1cncc(-c2noc(CN3CCCC(Cn4cncn4)C3)n2)c1 (stereo not drawn) | -2.18% |
| CCN(CC1CCOCC1)C(=O)Cn1ccccc1=O | -19.9% |
| COc1ccc2c(c1)C(C(=O)NCCN1CCNC1=O)CC(=O)N2 (stereo not drawn) | -1.13% |
| Cc1ccc(CN2CC[C@H]3C(=O)N(Cc4cccnc4)CCO[C@H]3C2)o1 | -88.7% |
| NC(=O)CN1CCC(NC(=O)N2CCCC2c2ccsc2)CC1 (stereo not drawn) | 1.91% |
| COc1cccc(-c2ncc(CN3C[C@H]4CC[C@@H](C3)N(C)C4=O)s2)c1 | 6.74% |
| Cc1ccc(NC2CCN(C(=O)CCCc3ccccn3)CC2)nn1 | 16.4% |
| CCOc1nc2cnccc2n(CC(=O)NCc2ccco2)c1=O | -8.84% |
| CC(C)c1nnc(NC(=O)c2cccc(OCC(F)(F)F)n2)[nH]1 | -1.26% |

| SMILES | cytotoxicity at 10 µM |
| --- | --- |
| COc1ccnc(CN2CCCC(CCc3ccc(F)cc3)C2)c1OC (stereo not drawn) | 50.4% |
| COc1cc(N2CCOC(c3ccc(F)cc3)C2)ncn1 (stereo not drawn) | 15.3% |
| CCc1cnc(NCCSc2cnn[nH]2)nc1 | -10.4% |
| CN1CCN(S(=O)(=O)c2cncc(F)c2)c2ccccc2C1 | -3.69% |
| c1ccc(-c2nccc(CNCC3CCCN3c3cccnn3)n2)cc1 (stereo not drawn) | -1.17% |
| Cc1cnn(CC2CCCCN2C(=O)c2cccc3c2OCO3)c1 (stereo not drawn) | -4.89% |
| CN1C(=O)[C@@H]2CC[C@H]1CN(S(=O)(=O)c1ccc(Cl)cc1Cl)C2 | 1.47% |
| O=C1CCCc2[nH]c(=O)c(C(=O)N3CCc4ccccc4C3)cc21 | 14.6% |
| CN(CCc1cn[nH]c1)C(=O)C1CC(=O)N(Cc2cccnc2)C1 (stereo not drawn) | -0.812% |
| COc1ccc(Br)c(C(=O)N2CCC(c3n[nH]c(C4CC4)n3)CC2)c1 | -1.44% |
| CSCCCNc1ncnc2cccc(F)c12 | 0.721% |
| Cc1ncsc1C(=O)NC1CCN(CCC#N)CC1 | -8.87% |
| COc1cccc([C@H]2CN(C(=O)c3scc4c3CCCC4)C[C@@H]2N)c1 | -3.45% |
| COc1ccc(CCn2cnnc2[S+](C)[O-])cc1 (stereo not drawn) | 3.4% |
| COc1ccc(C(C)N2CCC(CO)CC2)cc1Cl (stereo not drawn) | -51.1% |
| CC(C(=O)NCC(F)(F)F)N1CCC(N2CCN(C)C2=O)CC1 (stereo not drawn) | 5.11% |
| COc1ccc(C2CCN(S(=O)(=O)CCCC#N)CC2)cc1 | 7.13% |
| Cc1ccc(OCC(C)NS(C)(=O)=O)cc1C (stereo not drawn) | 9.98% |
| Cc1nc(C)n(CC2CCCN2CCCc2nc3ccccc3o2)n1 (stereo not drawn) | -8.58% |
| Cc1nc2n(n1)CC(Nc1ncnc3c1CCC3)CC2 (stereo not drawn) | -44.1% |
